Test: Toxicity liver stage against HepG2, at 10uM
Format: cell-based
Set-up: test concentration 10 uM, cell line HepG2-A16-CD81EGFP
Settings: human, HepG2-A16-CD81EGFP cells; read-out: INHIBITION
How it was run: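 Uninfected HepG2-A16-CD81EGFP cells, 3 × 10^3 per well, 1536-well, plated on prespotted compound at 10 μM final, parasite-free screening media added to match infected plates; puromycin 10 μM positive, DMSO 0.5% negative; run in parallel with 48 h PbLuc assay at 37 °C, 5% CO2; viability by CellTiter-Glo luminescence, normalized to controls.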

| Compound | cytotoxicity at 10 µM [%] |
| --- | --- |
| Cc1n[nH]c(C(=O)NCc2ccnc(OCC(F)(F)F)c2)c1Br | 5.67 |
| Cc1cnc(C(=O)N2C[C@H]3CN(Cc4nccs4)C[C@H]3C2)cn1 | -147 |
| CCCc1cc(=O)n(CC(N)=O)c(-n2nc(C)cc2C)n1 | 0.097 |
| Cn1cnnc1S(=O)(=O)C1CCN(S(=O)(=O)c2ccc(F)c(Cl)c2)CC1 | -7.2 |
| CC(=O)Nc1ncc(S(=O)(=O)Nc2ccc3c(c2)OCCO3)s1 | 2.93 |
| CC(C)C[C@H](N)COc1cccc(F)c1Oc1cccc(Cl)c1 | 86.1 |
| CN1CCC(c2cccc(Cc3ccccc3)n2)CC1 | -9.24 |
| CNC(=O)C(C)CN(C)C(=O)Nc1cc(F)cc(Br)c1 (stereo not given) | 4.25 |
| Cn1cc(Nc2cccc(C(=O)N(CC(N)=O)C3CCCC3)c2)cn1 | -1.78 |
| Cc1cc(C)n(C2CN(c3nc(-c4ccncc4)nc4c3CCC4)C2)n1 | -33.6 |
| NC(=O)c1ccnc(N2CCN(Cc3ccc(F)cc3Cl)CC2)c1 | 40.8 |
| Cc1cc(N(C)CC2COc3ccccc3O2)nc(C)n1 (stereo not given) | 38.7 |
| CC(NC1(CNC(=O)CC2CCCC2)CCOCC1)c1ccccc1 (stereo not given) | -1.67 |
| Cc1ncc(CN2CCC(c3nc4cc(Cl)ccc4o3)CC2)s1 | 51.7 |
| COCCOc1ccccc1CNCC1COC2(CCCC2)O1 (stereo not given) | -143 |
| CC(C)(C)c1ncc(CNc2ccccc2SCCC(N)=O)s1 | 55.4 |
| CC(=O)N1CCC(C(=O)NCc2ncc(-c3ccccc3)o2)CC1 | -63.8 |
| NC(=O)c1cccc(CCNCc2cnc(C3CCC3)s2)c1 | 21.9 |
| CC(C)(C)c1nc(NS(=O)(=O)c2ccccc2F)no1 | -1.45 |
| CC(C)(C)c1nc(NS(=O)(=O)c2cccc(F)c2)no1 | -10.8 |
| CCSc1cncc(NCc2ccc(N3CCNC(=O)C3)cc2)n1 | 15.7 |
| O=C(CN1CCCC(c2ccn[nH]2)C1)Nc1nc2c(s1)CCC2 (stereo not given) | -42.4 |
| C[C@@H]1CN(c2nc(N)nc3c2CCC3)CC[C@@]1(O)C1CCC1 | 36.9 |

| Compound | cytotoxicity at 10 µM [%] |
| --- | --- |
| COc1cc(Oc2ccc(C#N)cn2)ccc1CN1CCCC1 | 32.2 |
| COc1ccc(CN2CCC=C(C(C)NC(C)=O)C2)cc1 (stereo not given) | -5.5 |
| Cc1nc(N2CCC3(CCCN(C(C)C)C3=O)C2)c2sccc2n1 (stereo not given) | 18.6 |
| Fc1ccccc1CC1CCN(Cc2cscn2)CC1 | -5.71 |
| CN(C)C1CCN(Cc2cnc(S(C)(=O)=O)n2CC2CCCCC2)C1 (stereo not given) | 0.83 |
| COC(=O)CNC(=O)c1cn(Cc2ccccc2F)nn1 | 4.98 |
| CN(Cc1cccnc1N)Cc1cccc2ncccc12 | 53.8 |
| COc1ccc2c(c1)C(C(=O)N(C)CCc1cnn(C)c1)CC(=O)N2 (stereo not given) | -57.2 |
| COCc1cc(N2CCc3onc(-c4cccc(OC)c4)c3C2)ncn1 | 14.4 |
| CC(=O)Cn1c(C)cc(=O)c2cc(F)ccc21 | -4.46 |
| Cc1cnccc1N1CCN(c2nccc(CCC(F)(F)F)n2)CC1 | 4.91 |
| CCNC(=O)N(C)C1CCN(Cc2ncc(C)c(OC)c2C)CC1 | -0.514 |
| CCOc1ccc(OCCN2CCC(N3CCNC3=O)CC2)cc1 | 41.3 |
| Cc1cccc(-c2nc(CN3CCCC3Cn3cc(C)cn3)no2)c1 (stereo not given) | -1.82 |
| CC(C)N(CC(N)=O)Cc1csc(COc2ccc(F)cc2)n1 | 33.9 |
| Cc1nc(C)n(CC2CCCN(c3ncnc4ccsc34)C2)n1 (stereo not given) | 42.4 |
| Cc1ccc(CN(CCCn2ccnc2)Cc2cccs2)s1 | -17.6 |
| O=C(N1CCOCC1)[C@@]12CCO[C@@H]1CCN(Cc1ccncc1)C2 | -1.2 |
| Cn1cc(CN2C[C@@H]3OCCN(c4ncccn4)[C@@H]3C2)cn1 | -75.1 |
| O=C(c1ccc(F)cc1)N1CCN2C[C@H](OCc3cccnc3)C[C@H]2C1 | -85.1 |
| O=C(N1CCCC1)N1CCC2(CC1)CN(c1cccnc1)C(=O)CO2 | -99.6 |
| C/N=C1\c2cc3cc(OC)ccc3n2CCN1Cc1ccccc1 | 80.4 |
